Data published in ChEMBL document CHEMBL4400543, “Identification and Characterization of AES-135, a Hydroxamic Acid-Based HDAC Inhibitor That Prolongs Survival in an Orthotopic Mouse Model of Pancreatic Cancer” (J Med Chem, 2019).
Active and inactive are the calls of the source.

Columns and labels:
[1] = Drug uptake in NSG mouse serum at 10 mg/kg, ip administered daily for 5 days by HPLC-MS/MS analysis; type: ADME, organism-based; details: read-out: Drug uptake
Outline: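 NSG mice dosed IP once daily for 5 days at 10 or 40 mg/kg, n = 6. Blood collected 5 h after the final injection for serum drug concentration, reported ± SD.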

[2] = target: T1, Protein deacetylase HDAC6 (Homo sapiens, UniProt Q9UBN7); assay: Inhibition of recombinant human HDAC6 expressed in SF9 baculoviral system using FAM-labeled acetylated peptide as substrate by EMSA
T1 sequence (Q9UBN7 whole entry): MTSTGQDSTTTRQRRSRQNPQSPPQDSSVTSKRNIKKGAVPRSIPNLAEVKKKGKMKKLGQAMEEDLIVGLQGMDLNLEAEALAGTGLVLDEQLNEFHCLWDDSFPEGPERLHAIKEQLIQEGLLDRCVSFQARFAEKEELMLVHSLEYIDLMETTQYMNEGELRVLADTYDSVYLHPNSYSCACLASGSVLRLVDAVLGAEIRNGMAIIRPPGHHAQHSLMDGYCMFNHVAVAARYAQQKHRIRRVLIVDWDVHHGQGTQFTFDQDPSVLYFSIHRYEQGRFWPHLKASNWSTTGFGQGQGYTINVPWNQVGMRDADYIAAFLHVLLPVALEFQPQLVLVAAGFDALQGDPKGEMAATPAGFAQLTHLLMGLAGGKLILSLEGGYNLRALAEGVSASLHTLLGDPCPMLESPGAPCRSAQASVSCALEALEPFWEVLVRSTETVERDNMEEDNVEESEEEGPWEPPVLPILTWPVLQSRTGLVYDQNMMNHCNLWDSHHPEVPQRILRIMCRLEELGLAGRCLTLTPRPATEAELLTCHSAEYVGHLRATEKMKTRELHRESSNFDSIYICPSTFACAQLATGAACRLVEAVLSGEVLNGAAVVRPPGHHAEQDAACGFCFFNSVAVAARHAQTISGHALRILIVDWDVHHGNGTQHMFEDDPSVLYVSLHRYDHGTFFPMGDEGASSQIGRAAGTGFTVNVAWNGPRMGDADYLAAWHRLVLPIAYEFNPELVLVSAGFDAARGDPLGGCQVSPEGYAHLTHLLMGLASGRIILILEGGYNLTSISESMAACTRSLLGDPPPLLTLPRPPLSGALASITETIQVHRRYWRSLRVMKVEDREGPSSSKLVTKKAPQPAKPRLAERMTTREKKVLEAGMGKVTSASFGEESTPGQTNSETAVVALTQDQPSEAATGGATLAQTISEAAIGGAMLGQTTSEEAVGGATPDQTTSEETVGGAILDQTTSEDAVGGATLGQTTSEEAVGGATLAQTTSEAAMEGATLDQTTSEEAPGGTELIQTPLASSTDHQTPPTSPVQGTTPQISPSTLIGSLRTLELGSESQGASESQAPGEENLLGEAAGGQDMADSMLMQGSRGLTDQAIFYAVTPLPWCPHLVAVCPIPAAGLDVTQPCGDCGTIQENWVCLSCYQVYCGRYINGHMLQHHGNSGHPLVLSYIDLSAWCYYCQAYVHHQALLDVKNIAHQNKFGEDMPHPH
Outline: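 Full-length recombinant human enzyme from an Sf9 baculovirus system, in 100 mM HEPES pH 7.5 with 25 mM KCl, 0.1% BSA, 0.01% Triton X-100 and 1% DMSO. Final enzyme was 0.5 nM for HDAC3, 60 nM for HDAC6 and 5.0 nM for HDAC8. FAM-acetylated peptide was 1 μM. The read-out was product/(substrate+product) by microfluidic mobility shift, with inhibition set against DMSO and no-enzyme controls (quadruplicate). Compounds were tested at 12 threefold-spaced concentrations, and IC50 came from a four-parameter sigmoid fit.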

Panc1005 [3] = assay: Cytotoxicity against human Panc 10.05 cells assessed as reduction in tumor spheroid intensity after 72 hrs in presence of human CAF19 cells by Alamar Blue assay; type: functional, cell-based; details: Panc1005, 72 h
Outline: (§1)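 3D spheroids of patient-derived PDAC cells (tomato red) alone or with CAF19 cells, plus CAF cultures. Imaging read-outs: area is the μ2 of objects above a tomato red intensity threshold; intensity is summed red or green pixel fluorescence after background removal. n = 3–5.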

Panc1005 [4] = assay: Cytotoxicity against human Panc 10.05 cells assessed as reduction in tumor spheroid area after 72 hrs in presence of human CAF19 cells by Alamar Blue assay; type: functional, cell-based; details: Panc1005, 72 h; outline: as §1
[5] = target: Histone deacetylase 11 (Homo sapiens) (UniProt Q96DB2); assay: Inhibition of recombinant human HDAC11 expressed in SF9 baculoviral system at 10 uM using FAM-labeled acetylated peptide as substrate by EMSA relative to control
Outline: (§2)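 Full-length recombinant human HDACs from an Sf9 baculovirus system. Single-point screen at 10 μM by microfluidic mobility-shift assay with FAM-labeled acetylated peptide substrate. Buffer: 100 mM HEPES pH 7.5, 25 mM KCl, 0.1% BSA, 0.01% Triton X-100, 1% DMSO. % inhibition from product/(substrate + product) against no-inhibitor and no-enzyme controls.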

MDA-MB-231 = assay: Cytotoxicity against human MDA-MB-231 cells after 72 hrs by CellTiter-Blue assay; type: functional, cell-based; details: MDA-MB-231, 72 h
Outline: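 MDA-MB-231 cells in DMEM with 10% FBS, 10 000 cells/well, treated after 24 h. Twofold dilutions from 50.0 μM, in triplicate, 0.5% DMSO vehicle. 72 h at 37 °C. CellTiter-Blue fluorescence read at 560/590 nm. IC50 by nonlinear regression.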

[6] = Tmax in NSG mouse at 20 mg/kg, ip administered as single dose by HPLC-MS/MS analysis; type: ADME, organism-based; details: in vivo
Outline: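 NSG mice received a single 20 mg/kg IP injection in Cremophor EL/EtOH (1:1, 4% final volume)/sterile saline. Tail-vein blood was taken at 0.5, 1, 2, 4, 8 and 24 h, and compound was quantified in plasma (n = 2).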

[7] = Selectivity ratio of IC50 for human CAF19 cells to IC50 for human Pa03C cells
MV4-11 = assay: Cytotoxicity against human MV4-11 cells at 50 uM after 72 hrs by CellTiter-Blue assay; type: functional, cell-based
Outline: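 Cells in 10% FBS medium, 10 000 cells/well, treated 24 h after plating. Twofold dilution series from a 50.0 μM top dose to 0.097656 μM, in triplicate, 0.5% DMSO vehicle. 72 h at 37 °C, 5% CO2. CellTiter-Blue for 1–4 h, fluorescence 560/590 nm. IC50 by nonlinear regression.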

[8] = target: Polyamine deacetylase HDAC10 (Homo sapiens) (UniProt Q969S8); assay: Inhibition of recombinant human HDAC10 expressed in SF9 baculoviral system at 10 uM using FAM-labeled acetylated peptide as substrate by EMSA relative to control; outline: as §2
[9] = Bioavailability in NSG mouse at 20 mg/kg, ip administered as single dose by HPLC-MS/MS analysis; type: ADME, organism-based; details: in vivo
Pa03C = assay: Cytotoxicity against human Pa03C cells assessed as reduction in tumor spheroid area after 72 hrs in presence of human CAF19 cells by Alamar Blue assay; type: functional, cell-based; outline: as §1

Sequence of Histone deacetylase 11 (Homo sapiens) (Q96DB2 whole entry): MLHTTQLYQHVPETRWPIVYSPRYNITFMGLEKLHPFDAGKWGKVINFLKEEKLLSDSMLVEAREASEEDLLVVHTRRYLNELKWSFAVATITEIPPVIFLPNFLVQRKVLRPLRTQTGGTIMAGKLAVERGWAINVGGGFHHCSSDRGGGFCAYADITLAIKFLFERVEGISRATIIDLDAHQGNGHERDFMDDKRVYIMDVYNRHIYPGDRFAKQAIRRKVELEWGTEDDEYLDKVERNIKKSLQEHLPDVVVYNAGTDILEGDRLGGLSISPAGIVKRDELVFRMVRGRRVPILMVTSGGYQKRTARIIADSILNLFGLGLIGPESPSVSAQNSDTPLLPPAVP
Sequence of Polyamine deacetylase HDAC10 (Homo sapiens) (Q969S8 whole entry): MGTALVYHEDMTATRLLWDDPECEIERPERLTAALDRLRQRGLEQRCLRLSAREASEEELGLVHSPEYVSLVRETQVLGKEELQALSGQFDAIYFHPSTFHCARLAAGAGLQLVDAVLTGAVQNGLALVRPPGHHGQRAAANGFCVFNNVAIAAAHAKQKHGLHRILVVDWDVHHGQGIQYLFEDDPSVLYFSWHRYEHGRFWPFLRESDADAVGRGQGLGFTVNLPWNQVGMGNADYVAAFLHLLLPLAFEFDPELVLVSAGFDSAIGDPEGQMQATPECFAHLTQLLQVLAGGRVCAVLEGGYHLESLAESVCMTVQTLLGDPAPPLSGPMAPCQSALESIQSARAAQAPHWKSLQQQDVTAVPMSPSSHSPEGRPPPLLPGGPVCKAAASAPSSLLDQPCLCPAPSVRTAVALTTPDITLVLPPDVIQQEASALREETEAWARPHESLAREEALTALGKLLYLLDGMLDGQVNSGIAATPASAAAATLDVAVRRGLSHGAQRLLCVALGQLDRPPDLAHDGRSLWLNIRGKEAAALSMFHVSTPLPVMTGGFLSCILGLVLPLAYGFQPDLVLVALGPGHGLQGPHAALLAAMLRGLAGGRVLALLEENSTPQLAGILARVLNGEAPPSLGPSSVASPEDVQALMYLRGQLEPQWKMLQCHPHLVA

Work on `CC(C)(C)c1ccc(CN(C(=O)CN(Cc2c(F)c(F)c(F)c(F)c2F)S(=O)(=O)c2ccc(F)cc2)c2ccc(C(=O)NO)cc2)cc1` yielded a concentration at 120 h [1] of 470 nM, an IC50 [2] of 190 nM and an IC50 (Panc1005 [3]) of 500 nM. For the same compound, the IC50 (Panc1005 [4]) was 940 nM, the inhibition [5] was 97% and the IC50 (MDA-MB-231) was 2720 nM. The Tmax [6] was 30 min, the “Ratio IC50” value [7] was 5 - 6 and the Activity (MV4-11) was “Active”. For the same compound, the inhibition [8] was 70%, the bioavailability [9] was 100% and the IC50 (Pa03C) was 1410 nM.
